The text below walks through data of ChEMBL document CHEMBL1255398, “In vitro activities of eight antifungal drugs against 55 clinical isolates of Fonsecaea spp” (2010).

≈ marks a conversion by molar mass, not a printed value. Starred links: 1 amine or outer side, 2 acyl side, 3 side chain; linkers in the order of their positions; H or OH if unused. Positions of bridges follow the written chain, without caps; N, C: chain ends. Non-standard residues stand in square brackets, D forms with d. Residues, ends and D or L forms follow the SMILES beside them. *: point of attachment. pTerphenylCO(4''-OnC5H11) = CCCCCOc1ccc(-c2ccc(-c3ccc(C(=O)*)cc3)cc2)cc1; Orn(4R-OH,5R-OH) = O=C([C@H](C[C@@H](O)[C@@H](O)N[*:3])N[*:1])[*:2]; hTyr(3S-OH,4S-OH) = N[C@H](C(=O)O)[C@H](O)[C@@H](O)c1ccc(O)cc1; Pro(3S-OH,4S-Me) = C[C@H]1CN[C@H](C(=O)O)[C@H]1O; Hyp = O=C(O)[C@@H]1C[C@@H](O)CN1

Holding throughout (type): functional
The subject of one test is Fonsecaea monophora. The test can be described thus: Antimicrobial activity against Fonsecaea monophora isolates after 72 hrs by CLSI M38-A2 protocol method. In outline: (§1)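 Broth microdilution per CLSI M38-A2. Isolates grown on potato dextrose agar at 35°C for up to 7 days. Inocula were scraped into saline with 0.05% Tween 40, settled 3 to 5 min, and adjusted at 530 nm to 68 to 71% transmission (1.5 × 104 to 4 × 10^4 CFU/ml). Incubated 72 h at 35°C and read visually against drug-free control: MIC at 100% or ≥50% inhibition depending on drug, MEC microscopically by compact hyphae.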

The subject of test [1] is Fonsecaea. Nature of the test: Antimicrobial activity against Fonsecaea nubica isolates after 72 hrs by CLSI M38-A2 protocol method. In outline:
as §1

The test system of test [2] is Fonsecaea. The test can be described thus: Antimicrobial activity against Fonsecaea isolates after 72 hrs by CLSI M38-A2 protocol method. The gist of the method: as §1
A further test relates to Fonsecaea pedrosoi. The test can be described thus: Antimicrobial activity against Fonsecaea pedrosoi isolates after 72 hrs by CLSI M38-A2 protocol method. The gist of the method:
as §1

As to `C[C@@H]1[C@H](O)[C@@H](C)/C=C/C=C/C=C/C=C/C=C/C=C/C=C/[C@H](O[C@@H]2O[C@H](C)[C@@H](O)[C@H](N)[C@@H]2O)C[C@@H]2O[C@](O)(C[C@@H](O)C[C@@H](O)[C@H](O)CC[C@@H](O)C[C@@H](O)CC(=O)O[C@H]1C)C[C@H](O)[C@H]2C(=O)O` [AMPHOTERICIN B], the MIC50 in the test with Fonsecaea monophora, in the test on Fonsecaea [1], with Fonsecaea [2] and in the test on Fonsecaea pedrosoi was 1 µg/mL (≈ 1.08 µM) throughout. The MIC90 with Fonsecaea monophora, with Fonsecaea [1], with Fonsecaea [2] and in the test with Fonsecaea pedrosoi was 2 µg/mL (≈ 2.16 µM) each time.

For `CCCCCOc1ccc(-c2ccc(-c3ccc(C(=O)N[C@H]4C[C@@H](O)[C@@H](O)NC(=O)[C@@H]5[C@@H](O)[C@@H](C)CN5C(=O)[C@H]([C@@H](C)O)NC(=O)[C@H]([C@H](O)[C@@H](O)c5ccc(O)cc5)NC(=O)[C@@H]5C[C@@H](O)CN5C(=O)[C@H]([C@@H](C)O)NC4=O)cc3)cc2)cc1` [ANIDULAFUNGIN] ({pTerphenylCO(4''-OnC5H11)}-[Orn(4R-OH,5R-OH)]T[Hyp][hTyr(3S-OH,4S-OH)]T[Pro(3S-OH,4S-Me)]; lactam 1-C), in the test with Fonsecaea monophora, the MIC50 was determined as 4 µg/mL (≈ 3.51 µM) and the MIC90 came to 8 µg/mL (≈ 7.02 µM). In the test with Fonsecaea [1], this molecule displayed an MIC of 2 µg/mL (≈ 1.75 µM), an MIC50 of 2 µg/mL (≈ 1.75 µM) and an MIC90 of 8 µg/mL (≈ 7.02 µM). In addition, in the test on Fonsecaea pedrosoi, the MIC50 was determined as 8 µg/mL (≈ 7.02 µM) and the MIC90 was 8 µg/mL (≈ 7.02 µM).

Consider `CC[C@H](C)C[C@H](C)CCCCCCCCC(=O)N[C@H]1C[C@@H](O)[C@@H](NCCN)NC(=O)[C@@H]2[C@@H](O)CCN2C(=O)[C@H]([C@H](O)CCN)NC(=O)[C@H]([C@H](O)[C@@H](O)c2ccc(O)cc2)NC(=O)[C@@H]2C[C@@H](O)CN2C(=O)[C@H]([C@@H](C)O)NC1=O` [CASPOFUNGIN], for which the MIC50 came to 2 µg/mL (≈ 1.83 µM) against Fonsecaea monophora, 2 µg/mL (≈ 1.83 µM) with Fonsecaea [1], 2 µg/mL (≈ 1.83 µM) with Fonsecaea [2] and 4 µg/mL (≈ 3.66 µM) in the test on Fonsecaea pedrosoi. Besides, the MIC90 amounted to 2 µg/mL (≈ 1.83 µM) in the test with Fonsecaea monophora, 4 µg/mL (≈ 3.66 µM) in the test with Fonsecaea [1], 2 µg/mL (≈ 1.83 µM) against Fonsecaea [2] and 4 µg/mL (≈ 3.66 µM) in the test on Fonsecaea pedrosoi. The molecule further displayed an MIC with Fonsecaea [1] of 2 µg/mL (≈ 1.83 µM).

`OC(Cn1cncn1)(Cn1cncn1)c1ccc(F)cc1F` [FLUCONAZOLE]: the MIC50 was determined as 16 µg/mL (≈ 52.2 µM) with Fonsecaea monophora, 16 µg/mL (≈ 52.2 µM) against Fonsecaea [1], 16 µg/mL (≈ 52.2 µM) against Fonsecaea [2] and 32 µg/mL (≈ 104 µM) in the test on Fonsecaea pedrosoi. In addition, the MIC90 with Fonsecaea monophora, with Fonsecaea [1], against Fonsecaea [2] and in the test with Fonsecaea pedrosoi was 32 µg/mL (≈ 104 µM) each time. Besides, the MIC in the test with Fonsecaea [1] is 16 µg/mL (≈ 52.2 µM).

For `C[C@@H](c1nc(-c2ccc(C#N)cc2)cs1)[C@](O)(Cn1cncn1)c1cc(F)ccc1F` [ISAVUCONAZOLE], the MIC50 in the test on Fonsecaea monophora was 0.125 µg/mL (≈ 0.286 µM); with Fonsecaea [1] it was 0.125 µg/mL (≈ 0.286 µM); with Fonsecaea [2] it was 0.25 µg/mL (≈ 0.571 µM); against Fonsecaea pedrosoi, 0.25 µg/mL (≈ 0.571 µM). Also, the MIC90 against Fonsecaea monophora worked out at 0.25 µg/mL (≈ 0.571 µM); against Fonsecaea [1], 0.5 µg/mL (≈ 1.14 µM); in the test with Fonsecaea [2] it was 0.25 µg/mL (≈ 0.571 µM); against Fonsecaea pedrosoi, 0.25 µg/mL (≈ 0.571 µM).

`CCC(C)n1ncn(-c2ccc(N3CCN(c4ccc(OCC5COC(Cn6cncn6)(c6ccc(Cl)cc6Cl)O5)cc4)CC3)cc2)c1=O` (configuration not stated) [ITRACONAZOLE]: the MIC50 in the test with Fonsecaea monophora came out at 0.063 µg/mL (≈ 0.0893 µM); in the test on Fonsecaea [1] it was 0.125 µg/mL (≈ 0.177 µM); in the test on Fonsecaea [2], 0.063 µg/mL (≈ 0.0893 µM); with Fonsecaea pedrosoi, 0.063 µg/mL (≈ 0.0893 µM). Further, the MIC90 in the test on Fonsecaea monophora is 0.125 µg/mL (≈ 0.177 µM); in the test on Fonsecaea [1], 0.25 µg/mL (≈ 0.354 µM); in the test with Fonsecaea [2] it was 0.125 µg/mL (≈ 0.177 µM); against Fonsecaea pedrosoi, 0.125 µg/mL (≈ 0.177 µM).

For `CC[C@@H]([C@H](C)O)n1ncn(-c2ccc(N3CCN(c4ccc(OC[C@@H]5CO[C@@](Cn6cncn6)(c6ccc(F)cc6F)C5)cc4)CC3)cc2)c1=O` [POSACONAZOLE], the MIC50 against Fonsecaea monophora turned out to be 0.031 µg/mL (≈ 0.0442 µM); against Fonsecaea [1] it was 0.031 µg/mL (≈ 0.0442 µM); against Fonsecaea [2], 0.031 µg/mL (≈ 0.0442 µM); in the test with Fonsecaea pedrosoi, 0.063 µg/mL (≈ 0.0899 µM). Moreover, the MIC90 in the test on Fonsecaea monophora, against Fonsecaea [1], in the test on Fonsecaea [2] and against Fonsecaea pedrosoi was 0.063 µg/mL (≈ 0.0899 µM) throughout. In the test on Fonsecaea [1], this molecule displayed an MIC of 0.031 µg/mL (≈ 0.0442 µM).

As to `C[C@@H](c1ncncc1F)[C@](O)(Cn1cncn1)c1ccc(F)cc1F` [VORICONAZOLE], the MIC50 against Fonsecaea monophora is 0.063 µg/mL (≈ 0.18 µM); with Fonsecaea [1] it was 0.25 µg/mL (≈ 0.716 µM); against Fonsecaea [2], 0.25 µg/mL (≈ 0.716 µM); in the test on Fonsecaea pedrosoi, 0.5 µg/mL (≈ 1.43 µM). The MIC90 against Fonsecaea monophora was 0.125 µg/mL (≈ 0.358 µM); in the test with Fonsecaea [1], 0.5 µg/mL (≈ 1.43 µM); with Fonsecaea [2], 0.5 µg/mL (≈ 1.43 µM); in the test with Fonsecaea pedrosoi it was 0.5 µg/mL (≈ 1.43 µM). In addition, the MIC against Fonsecaea [1] stood at 0.25 µg/mL (≈ 0.716 µM).
